# Assay results published in article PMC5115981 (Cancer chemotherapy and pharmacology, 2016).
# Test: Mouse liver microsome incubation
# Assay type: in vitro ADME
# Outline: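 Microsomes from livers of female heterozygous Foxn1nu/Foxn1+ mice, with protein measured against a BSA standard. Incubations contained 0.5 mg/mL microsomal protein, 1,000 ng/mL drug, […], 0.1 M phosphate (pH 7.4) and <0.1% acetonitrile. Stopped with acetonitrile at 0, 15, 30, 45, 60 and 90 min, in triplicate. A positive control was run at 0 and 90 min. LC-MS used an analogue internal standard and calibrators in buffer with 0.5 mg/mL BSA. Results given as % of 0 min.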
smiles,measurement,setting,value
"COc1ccc(C2=Nn3c(nnc3-c3cc(-c4ccc(Cl)cc4)n[nH]3)SC2C)cc1 (centres unmarked) [UPCDC-10205, 3-(3-(4-chlorophenyl)-1H-pyrazole-5-yl)-6-(4-methoxyphenyl)-7-methyl-7H-[1,2,4]triazolo[3,4-b][1,3,4]thiadiazine]",metabolic stability among the four analogues,mouse liver microsome incubation,metabolically most stable
same,substrate depletion in the initial incubation,"mouse liver microsomes, NADPH, 90 min",20%
